The term viability denotes a read-out of living cells in per cent, often relative to untreated cells. By inhibition is commonly meant the drop in the measured response relative to a control, in per cent.

Data on 16 compounds can be found in PubChem BioAssay.

The nature of assay [1]: Her2 expression decrease, cell viability multiplex – SKBR3 breast tumor cells, AlphaScreen, ATP viability, primary screen (AID 461;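 active means Her2 level under about 52% in both replicate screens, with viability over 70% of control, limit read from the data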;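 on Her2 level: lower value means less Her2 protein in the cells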;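 on viability: percent of carrier control wells set as 100% viability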). The following applies: SKBR3 Her2 protein level, 18-24 h, measured here: SKBR3 viability, ATP luminescence, at 10 µM. Background: Bead proximity is the source of the signal in Alpha formats.
The target of assay [2] is Receptor tyrosine-protein kinase erbB-2 (Homo sapiens) (UniProt P04626). The assay is described as above. The following applies: 18-24 h, at 10 µM, stronger effect = lower value.
A short description of assay [3]: reduced viability of SK-BR-3 breast cancer cells – cell-based, 24 h, human, pilot screen (AID 572;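 active means viability at or below 10% of carrier control in both of two separate runs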;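 further: compound exposure lasted between 18 and 24 h rather than exactly 24 h; 100% = carrier-treated control wells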). The following applies: SK-BR-3 viability, CellTiter-Glo luminescence, at 10 µM, stronger effect = lower value. (ATP-based viability assays read luminescence as a measure of living cells.)
The nature of assay [4]: HUVEC growth inhibition – cell-based, human, primary screen (AID 575;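 active means viability at or below 30% in both replicate assays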;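 further: 100% = median of untreated cell wells with 0.1% DMSO on each plate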). The following applies: HUVEC proliferation, CellTiter-Glo luminescence, 72 h; at 10 µM; stronger effect = lower value. Put shortly: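 Timing: 72 h treatment at 37 °C; material: HUVEC primary cells; technique: CellTiter-Glo luminescence measuring cellular ATP; controls: vehicle and MePR control wells; measure: percent of median DMSO-control luminescence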

Assay [5] is described as follows: H69AR cell proliferation blockers – human, duplicate replicates, primary screen (AID 580;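 active means viability at or under a set limit in both replicates, limit being median viability minus 3 SD, cut at about 48% in these data, passing the limit was not always enough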;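 further: 100% = mean luminescence of untreated wells and 0% = no signal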). The following applies: H69AR lung tumor cells viability, ATP luminescence, 72 h; at 10 µM; stronger effect = lower value.
A short description of assay [6]: MRP1 drug-resistance reversers in H69AR cells – cell-based, doxorubicin co-treatment, pilot screen (AID 601;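 active means viability loss from added drug above about 55%, and viability with drug at most 40%, in both replicates, limit read from the data, passing the limit was not always enough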). The following applies: CellTiter-Glo, 72 h, at 10 µM; for differential viability (reversal): stronger effect = higher value.
Assay [7] is described as follows: yeast transport mutant growth inhibition pilot in 384-well plates, post-Golgi transport modulator project (AID 636; in the data active means inhibition above about 31%). The following applies: absorbance 615 nm, about 18 h, stronger effect = higher value.
Assay [8] can be described thus: growth suppression of yeast trafficking mutant, preliminary HTS, modulators of trafficking downstream of Golgi apparatus project, 1536-format plate, OD 615 nm (AID 637). The following applies: yeast transport mutant growth, absorbance 615 nm, 18 h; stronger effect = higher value.
Setting [9] is: H69AR cells + 2 uM doxorubicin, measured here: viability with 2 uM doxorubicin, stronger effect = lower value.
The mark [10] stands for this setting: H69AR cells, compound alone cytotoxicity.

The structures appear in SMILES notation. Activity calls are given as the source filed them. Unless noted, no stated cut-off is given here; in the data, active means inhibition above about 30%; inactive means the rest.

Receptor tyrosine-protein kinase erbB-2 (Homo sapiens), sequence (P04626 whole entry, looked up): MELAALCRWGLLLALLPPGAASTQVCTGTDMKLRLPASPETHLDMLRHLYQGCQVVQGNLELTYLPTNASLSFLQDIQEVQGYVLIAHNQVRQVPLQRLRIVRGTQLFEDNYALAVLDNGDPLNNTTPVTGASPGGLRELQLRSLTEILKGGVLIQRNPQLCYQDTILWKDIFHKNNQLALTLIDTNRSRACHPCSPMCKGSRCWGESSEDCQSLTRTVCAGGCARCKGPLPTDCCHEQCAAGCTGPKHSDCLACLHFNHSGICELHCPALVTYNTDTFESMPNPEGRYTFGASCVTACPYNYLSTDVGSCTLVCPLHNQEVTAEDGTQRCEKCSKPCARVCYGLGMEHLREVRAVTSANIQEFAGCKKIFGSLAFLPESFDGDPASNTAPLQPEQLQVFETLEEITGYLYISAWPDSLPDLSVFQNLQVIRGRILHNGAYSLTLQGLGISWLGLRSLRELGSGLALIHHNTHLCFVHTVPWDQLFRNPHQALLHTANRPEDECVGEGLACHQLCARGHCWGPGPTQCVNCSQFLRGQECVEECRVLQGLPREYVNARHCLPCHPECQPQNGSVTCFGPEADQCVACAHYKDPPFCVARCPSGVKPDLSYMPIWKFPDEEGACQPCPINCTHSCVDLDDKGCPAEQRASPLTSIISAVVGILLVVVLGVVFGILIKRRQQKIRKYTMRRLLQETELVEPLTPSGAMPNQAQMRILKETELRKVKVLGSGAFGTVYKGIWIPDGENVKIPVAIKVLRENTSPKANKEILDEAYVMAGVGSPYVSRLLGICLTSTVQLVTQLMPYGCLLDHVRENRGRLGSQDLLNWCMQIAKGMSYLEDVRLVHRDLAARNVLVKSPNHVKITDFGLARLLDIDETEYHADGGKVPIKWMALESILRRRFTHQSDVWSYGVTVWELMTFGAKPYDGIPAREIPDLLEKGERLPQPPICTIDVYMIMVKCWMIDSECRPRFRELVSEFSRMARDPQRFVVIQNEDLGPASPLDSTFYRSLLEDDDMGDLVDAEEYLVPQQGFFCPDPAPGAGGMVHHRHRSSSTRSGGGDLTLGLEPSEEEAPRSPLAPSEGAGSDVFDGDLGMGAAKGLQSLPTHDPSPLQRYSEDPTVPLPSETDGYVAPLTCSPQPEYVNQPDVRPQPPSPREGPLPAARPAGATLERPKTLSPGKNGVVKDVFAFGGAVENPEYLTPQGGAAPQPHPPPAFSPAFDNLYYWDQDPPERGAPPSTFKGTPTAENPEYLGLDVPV

On to `CCOC(=O)Nc1ccc2c(CN3C(=O)NC4(CCCC4)C3=O)cc(=O)oc2c1`, for which the viability in assay [1] is 89.5%; in assay [3] it was 89.5% (inactive); in assay [4] it was 89.2% (inactive); in assay [5], 88.3% (inactive); in assay [6] (setting [9]), 89.4%; in assay [6] (setting [10]) it was 88.3%. Moreover, in assay [2], the Her2 level was 92.5% (inactive). Besides, the differential viability (reversal) in assay [6] (H69AR cells + 2 uM doxorubicin) is -1.09% (inactive). The inhibition in assay [7] was -6.58% (inactive); in assay [8] it was -0.16% (inactive).
In the case of `CC(=O)NC(Cc1c[nH]c2ccccc12)C(=O)OCC(=O)Nc1cc(C)on1` (stereo not given), the viability in assay [1] is 91.5%; in assay [3], 91.5% (inactive); in assay [4], 101% (inactive); in assay [5], 97% (inactive); in assay [6] (setting [9]), 86%; in assay [6] (setting [10]) it was 97%. The Her2 level in assay [2] was 117% (inactive). Besides, in assay [6] (H69AR cells + 2 uM doxorubicin), the differential viability (reversal) is 11% (inactive). Also, the values for the inhibition in assay [7] and in assay [8] were 3.46% (inactive) and -7.83% (inactive), respectively.
For the compound `O=C(NCc1cccnc1)c1ccccn1`, the viability in assay [1] was 102%; in assay [3] it was 102% (inactive); in assay [4] it was 103% (inactive); in assay [5], 110% (inactive); in assay [6] (setting [9]), 93.9%; in assay [6] (setting [10]), 110%. For the same compound, the Her2 level in assay [2] was 108% (inactive). Also, the differential viability (reversal) in assay [6] (H69AR cells + 2 uM doxorubicin) is 16.2% (inactive). Also, the results for the inhibition in assay [7] and in assay [8] were -4.8% (inactive) and -3.65% (inactive), respectively.
Consider `COc1ccc(N2CCN(C(c3cccc(OC)c3OC)c3nnnn3C3CCCC3)CC2)cc1` (stereo not given), for which the viability in assay [1] was 88%; in assay [3], 88% (inactive); in assay [4], 94.4% (inactive); in assay [5], 88.5% (inactive); in assay [6] (setting [9]) it was 88.9%; in assay [6] (setting [10]), 88.5%. In assay [2], the Her2 level is 121% (inactive). Moreover, the differential viability (reversal) in assay [6] (H69AR cells + 2 uM doxorubicin) was -0.405% (inactive). The inhibition was 4.61% (inactive) in assay [7] and -2.06% (inactive) in assay [8].
For the compound `Cn1nc(C(=O)N2CCOCC2)c2ccccc2c1=O`, the viability is 93% in assay [1]; 93% (inactive) in assay [3]; 88.9% (inactive) in assay [4]; 89.3% (inactive) in assay [5]; 83.4% in assay [6] (setting [9]); 89.3% in assay [6] (setting [10]). Also, in assay [2], the Her2 level was 114% (inactive). The differential viability (reversal) in assay [6] (H69AR cells + 2 uM doxorubicin) was 5.89% (inactive). For the same compound, the figures for the inhibition in assay [7] and in assay [8] were -1.3% (inactive) and 0.67% (inactive), respectively.
Consider `CCN1CCN(Cc2ccc(NC(=O)Nc3ccc(SC)cc3)cc2)CC1`, for which the viability is 97.5% in assay [1]; 97.5% (inactive) in assay [3]; 62% (inactive) in assay [4]; 98.4% (inactive) in assay [5]; 80.1% in assay [6] (setting [9]); 98.4% in assay [6] (setting [10]). For the same compound, the Her2 level in assay [2] is 82.5% (inactive). Moreover, in assay [6] (H69AR cells + 2 uM doxorubicin), the differential viability (reversal) was 18.2% (inactive). Moreover, the values for the inhibition in assay [7] and in assay [8] were -4.93% (inactive) and 1.94% (inactive), respectively.
For `O=C(OCc1ccccc1F)c1ccc2c(c1)OCCO2`, the viability was 122% in assay [1]; 122% (inactive) in assay [3]; 103% (inactive) in assay [4]; 92% (inactive) in assay [5]; 82.7% in assay [6] (setting [9]); 92% in assay [6] (setting [10]). Also, the Her2 level in assay [2] was 86% (inactive). For the same compound, in assay [6] (H69AR cells + 2 uM doxorubicin), the differential viability (reversal) was 9.29% (inactive). In addition, the inhibition in assay [7] was -5.47% (inactive); in assay [8] it was -5.08% (inactive).
In the case of `COc1cccc(NC(=O)N2CCN(C(=O)C(Cc3ccc(OC)c(OC)c3)NC(C)=O)CC2)c1` (stereo not given), the viability in assay [1] is 97%; in assay [3], 97% (inactive); in assay [4], 91.1% (inactive); in assay [5] it was 90.7% (inactive); in assay [6] (setting [9]), 88.5%; in assay [6] (setting [10]), 90.7%. In addition, the Her2 level in assay [2] is 124% (inactive). For the same compound, in assay [6] (H69AR cells + 2 uM doxorubicin), the differential viability (reversal) was 2.21% (inactive). Moreover, the inhibition was -4.62% (inactive) in assay [7] and -7.5% (inactive) in assay [8].
As for `CC1=C(C(=O)Nc2ccccc2)C(c2cccs2)C(C#N)=C(SCC#N)N1` (stereo not given), the viability in assay [1] is 104%; in assay [3] it was 104% (inactive); in assay [4] it was 64% (inactive); in assay [5], 82.8% (inactive); in assay [6] (setting [9]), 96.2%; in assay [6] (setting [10]) it was 82.8%. In assay [2], the Her2 level was 96.5% (inactive). The differential viability (reversal) in assay [6] (H69AR cells + 2 uM doxorubicin) is -13.4% (inactive). The inhibition in assay [7] is -0.4% (inactive); in assay [8], 19.2% (inactive).
For the compound `O=C(Nc1ccncc1)c1cncc(Br)c1`, the viability in assay [1] is 78%; in assay [3], 78% (inactive); in assay [4] it was 114% (inactive); in assay [5], 100% (inactive); in assay [6] (setting [9]) it was 96.4%; in assay [6] (setting [10]) it was 100%. In assay [2], the Her2 level is 95.5% (inactive). Further, the differential viability (reversal) in assay [6] (H69AR cells + 2 uM doxorubicin) is 4.04% (inactive). The inhibition in assay [7] was -2.57% (inactive); in assay [8] it was 1.5% (inactive).
Take `O=C(CSc1nnc(CNC(=O)c2cccs2)o1)NC1CCCC1`: the viability in assay [1] is 102%; in assay [3], 102% (inactive); in assay [4], 102% (inactive); in assay [5] it was 82.4% (inactive); in assay [6] (setting [9]) it was 83.2%; in assay [6] (setting [10]), 82.4%. Moreover, in assay [2], the Her2 level is 100% (inactive). Also, the differential viability (reversal) in assay [6] (H69AR cells + 2 uM doxorubicin) is -0.76% (inactive). In addition, the inhibition in assay [7] was -0.26% (inactive); in assay [8] it was -1.17% (inactive).
As to `Cn1cnnc1SCC(=O)Nc1sc2c(c1C#N)CCCCC2`, the viability is 86% in assay [1]; 86% (inactive) in assay [3]; 73.5% (inactive) in assay [4]; 95.2% (inactive) in assay [5]; 83.9% in assay [6] (setting [9]); 95.2% in assay [6] (setting [10]). The Her2 level in assay [2] was 102% (inactive). Moreover, the differential viability (reversal) in assay [6] (H69AR cells + 2 uM doxorubicin) is 11.4% (inactive). Further, the inhibition in assay [7] was 10.1% (inactive); in assay [8] it was 27.9% (inactive).
In the case of `O=C(Nc1ccccc1N1CCN(c2ccc(F)cc2)CC1)c1ccccc1`, the viability is 95% in assay [1]; 95% (inactive) in assay [3]; 78.5% (inactive) in assay [4]; 93.8% (inactive) in assay [5]; 84.6% in assay [6] (setting [9]); 93.8% in assay [6] (setting [10]). Moreover, the Her2 level in assay [2] is 96% (inactive). Moreover, the differential viability (reversal) in assay [6] (H69AR cells + 2 uM doxorubicin) was 9.15% (inactive). Besides, the inhibition is -5.87% (inactive) in assay [7] and 4.13% (inactive) in assay [8].
Regarding `COc1cccc(NC(=O)CSc2nnc(-c3cccs3)n2C)c1`, the viability was 98% in assay [1]; 98% (inactive) in assay [3]; 116% (inactive) in assay [4]; 97.5% (inactive) in assay [5]; 85.3% in assay [6] (setting [9]); 97.5% in assay [6] (setting [10]). In addition, the Her2 level in assay [2] is 78.5% (inactive). Further, the differential viability (reversal) in assay [6] (H69AR cells + 2 uM doxorubicin) was 12.2% (inactive). Besides, the inhibition in assay [7] was -6.08% (inactive); in assay [8], -1.67% (inactive).
`O=C(CCn1c(=O)sc2ccccc21)Nc1cccnc1`: the viability in assay [1] was 104%; in assay [3], 104% (inactive); in assay [4] it was 96.8% (inactive); in assay [5], 99.6% (inactive); in assay [6] (setting [9]) it was 91%; in assay [6] (setting [10]), 99.6%. Further, in assay [2], the Her2 level is 92% (inactive). The differential viability (reversal) in assay [6] (H69AR cells + 2 uM doxorubicin) is 8.59% (inactive). Moreover, the inhibition in assay [7] was -3.87% (inactive); in assay [8], 1.48% (inactive).
`CCCCn1c(=O)[nH]c(=O)c2c1nc(-c1ccncc1)n2CCOC`: the viability is 108% in assay [1]; 108% (inactive) in assay [3]; 90.5% (inactive) in assay [4]; 94.2% (inactive) in assay [5]; 92.2% in assay [6] (setting [9]); 94.2% in assay [6] (setting [10]). Moreover, in assay [2], the Her2 level was 116% (inactive). In addition, the differential viability (reversal) in assay [6] (H69AR cells + 2 uM doxorubicin) was 1.93% (inactive). Further, the values for the inhibition in assay [7] and in assay [8] were 1.43% (inactive) and -6.5% (inactive), respectively.
